Compound activity: PubChem BioAssay, Broad Institute
E-selectin induc – induces E-selectin expression in human endothelial cells; HUVEC E-selectin immunofluorescence imaging; normalized: neutral wells 0, TNF-alpha wells 100; P16581; activation, % at 7.58 µM; AID 686992; hit rate 0.37% among 260,000;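 active means mean E-selectin-positive cell signal at least 10% of the positive control, reached in at least 60% of replicates, without over 20% cell loss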
Target sequence (P16581 whole entry, looked up): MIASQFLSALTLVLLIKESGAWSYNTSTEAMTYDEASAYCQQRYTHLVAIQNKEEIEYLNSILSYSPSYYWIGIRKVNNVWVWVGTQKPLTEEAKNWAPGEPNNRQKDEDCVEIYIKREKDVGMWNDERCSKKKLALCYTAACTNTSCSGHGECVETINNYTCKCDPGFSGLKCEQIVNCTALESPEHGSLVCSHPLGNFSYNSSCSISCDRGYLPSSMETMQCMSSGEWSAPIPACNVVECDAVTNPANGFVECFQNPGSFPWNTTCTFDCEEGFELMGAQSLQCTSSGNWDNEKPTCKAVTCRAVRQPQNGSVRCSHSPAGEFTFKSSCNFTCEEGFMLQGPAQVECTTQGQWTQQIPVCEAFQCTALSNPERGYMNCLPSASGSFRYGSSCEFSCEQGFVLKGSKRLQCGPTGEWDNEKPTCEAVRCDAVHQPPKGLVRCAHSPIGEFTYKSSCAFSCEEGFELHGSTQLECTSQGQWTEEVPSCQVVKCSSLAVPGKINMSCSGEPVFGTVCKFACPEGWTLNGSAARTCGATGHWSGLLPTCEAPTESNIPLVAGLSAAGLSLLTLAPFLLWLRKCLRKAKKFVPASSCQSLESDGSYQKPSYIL
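Test system: HUVEC | Signal: Immunofluorescence imaging | Read-out: Percent E-selectin-positive cells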
XiGFP reactiv – X-chromosome reactivation activator; XiGFP mouse fibroblasts, % GFP-positive cells imaging, 3 d; cells co-treated with 5-aza-dC sensitizer; scaled so ellipticine positive control = 100%; activation, % at 7.58 µM; hit rate 0.055% among 360,000;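 active means mean normalized replicate activation at least 10% and every replicate at or above 10%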;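 further: 0% = median of on-plate neutral control wells and 100% = ellipticine 6 µM median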
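System: SV40-immortalized XiGFP fibroblast cells, line 68-5-11 / Incubation: 3-day compound exposure, then 15 min fixation at room temperature / Compound: single concentration per compound, delivered by pin transfer / Buffer or medium: DMEM plus 5-aza-dC sensitizer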
DENV2 CPE – protects cells from dengue virus 2 cytopathic effect; hit rate 1.7% among 350,000; DENV2-infected cells, cytopathic effect rescue, plate reader; AID 651640; CPE inhibition, % at 9.99 µM; in the data active means CPE inhibition above about 20%, passing the limit was not always enough; tested in BHK-21 cells;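 further: 0% = median of neutral control wells and 100% = median of positive control wells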
S100A4 MyoIIA – inhibitors of human S100A4 binding to myosin IIA peptide; AID 652163; S100A4/TAMRA-MyoIIA peptide fluorescence polarization; hit rate 0.14% among 360,000; inhibition, % at 10.7 µM;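 active means mean inhibition of at least 70% across replicates, with every replicate also reaching that level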
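Assay system: human S100A4 monomer with TAMRA-labelled myosin IIA peptide / Buffer or medium: Calcium-containing HEPES buffer, pH 7.2 / Reagent: TAMRA-labelled myosin IIA heavy-chain peptide probe, 5 nM / Compound: one dose per compound / Timing: polarization read 5 min after assay mix addition, stable 5–60 min / Benchmarks: neutral control DMSO, positive control TFP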
Active calls of the source: *; ? = inconclusive; . = no result given; ! = not confirmed by another sample. Most compounds without a hit are left out; they make up all but 2% or so of the library.

SMILES	E-selectin induc	XiGFP reactiv	DENV2 CPE	S100A4 MyoIIA
C[C@H](CO)N1C[C@H](C)[C@@H](CN(C)S(C)(=O)=O)OCCCC[C@H](C)Oc2ccc(NC(=O)Nc3ccc(F)cc3)cc2C1=O	0.3	0.0	26.3*	.
COc1ccc(N(C(=O)c2ccco2)C(C(=O)NC2CCCC2)c2ccncc2)cc1 (stereo not drawn)	0.0	0.0	11.9	-3.4
CC(C)NC(=O)Nc1cccc2c1O[C@H](CN(C)C(=O)Nc1ccccc1)[C@@H](C)CN([C@@H](C)CO)C2=O	-0.1	0.1	47.5*	-9.3
Cc1ccc(C(=O)NCC(=O)Nc2ccncc2)cc1C	204.0*	0.6	3.3	-1.4
C[C@@H]1CN([C@@H](C)CO)C(=O)c2cc(NC(=O)Nc3ccc(F)cc3)ccc2O[C@@H](C)CCCCO[C@H]1CN(C)S(=O)(=O)c1ccccc1	0.1	-0.1	124.3*	-0.2
Cc1ccc(NC(=S)Nc2cc(C(=O)O)ccc2N2CC3CC(C2)c2cccc(=O)n2C3)cc1C (stereo not drawn)	.	0.0	-3.5	16.5
Cc1ccc(S(=O)(=O)Nc2ccc3c(c2)C(=O)N([C@H](C)CO)C[C@H](C)[C@H](CN(C)S(=O)(=O)c2c(C)noc2C)OCCCC[C@@H](C)O3)cc1	.	0.0	-6.9	6.2
COc1cc(OC)cc(-c2c(-c3cccs3)c3cc(-c4ccn[nH]4)ccc3n2C)c1	0.5	0.0	32.6*	-5.2
CCCN(C)C[C@@H]1Oc2ncc(-c3ccccc3)cc2C(=O)N([C@H](C)CO)C[C@@H]1C	89.8*	-0.1	-6.5	37.1
O=C(O)c1c(C(=O)O)c(-c2ccc(Cl)c(Cl)c2)n2c1CSC2	58.4*	0.2	14.2	-17.6
C[C@H]1CCCCO[C@H](CN(C)C(=O)NC2CCCCC2)[C@@H](C)CN([C@@H](C)CO)C(=O)c2cc(NC(=O)Nc3ccc(F)cc3)ccc2O1	.	0.1	31.7*	7.5
O=C(CCN1C(=O)/C(=C/c2ccccc2)SC1=S)NNC(=O)c1cccnc1	.	0.0	.	.
CCCNC(=O)OCCC12CC3CC(CC(C3)C1)C2	.	0.0	3.5	-0.2
CC1CCCCC12NC(=O)N(CC(=O)NCc1ccccc1Cl)C2=O (stereo not drawn)	-0.1	0.1	-1.2	-1.9
COc1ccc(C)cc1NC(=O)C(c1ccccc1)N1CCN(CC(=O)N2CCOCC2)CC1 (stereo not drawn)	0.1	0.0	28.0*	4.3
c1ccc(COCCCn2cc(-c3ccccc3)nn2)cc1	.	0.0	45.5*	3.3
CCOC(=O)C1CCN(C2CCN(C(=O)c3oc4c(F)cccc4c3C)CC2)CC1	.	-0.1	?	-53.0
Cc1cc(C)n2nc(-c3ccc(Br)cc3)cc2n1	.	0.0	-5.2	2.3
O=C(CN1C(=O)NC2(CCCCCC2)C1=O)Nc1ccc(S(=O)(=O)N2CCOCC2)cc1	.	.	.	-0.9
COCC(=O)Nc1ccc2c(c1)[C@@H]1C[C@H](CC(=O)NCc3ccccc3)O[C@@H](CO)[C@@H]1O2	-0.1	0.2	-1.5	-1.5
COc1ccccc1NC(=O)C(C)OC(=O)C1CC(=O)N(c2ccc3c(c2)OCCO3)C1 (stereo not drawn)	106.8*	0.0	6.5	-3.2
CC(C)CC(CO)NS(=O)(=O)c1cccc(Cl)c1F (stereo not drawn)	-0.2	-0.1	-1.7	2.0
O=C(NCc1ccccc1)C1=C[C@@H](c2ccc3c(c2)OCO3)C[C@@H](OCc2ccc(CO)cc2)O1	0.0	-0.1	21.8*!	-6.8
C[C@@H]1CCCCO[C@H](CN(C)CC2CC2)[C@@H](C)CN([C@H](C)CO)C(=O)c2cc(NS(=O)(=O)c3cccs3)ccc2O1	0.0	0.3	-4.8	.
CCCC(=O)N1CC2(C1)CN(C(=O)Nc1c(C)noc1C)[C@H](CO)c1c2c2ccc(OC)cc2n1C	.	0.3	.	.
N#C[C@@H]1[C@H](c2ccccc2C2=CCCC2)[C@@H](CO)N1C(=O)c1cccc(F)c1	0.0	0.0	15.1	-1.9
O=C(C[C@H]1CC[C@H]2[C@@H](COC[C@@H](O)CN2C(=O)c2ccc3c(c2)OCO3)O1)NCCN1CCCCC1	0.1	0.0	2.2	-6.8
